The record followed here is ChEMBL document CHEMBL2434871, “Discovery of a potent dual EGFR/HER-2 inhibitor L-2 (selatinib) for the treatment of cancer” (Eur J Med Chem, 2013).

Each structure is given as a SMILES string. pIC50: −log10 of the molar value.

For data set [1], the target named is Receptor tyrosine-protein kinase erbB-2 (Homo sapiens, UniProt P04626). Nature of the data set: Inhibition of HER-2 (unknown origin) using poly-(Glu4-Tyr) as substrate after 1 hr by ELISA-based spectrophotometry. The method in brief:
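ELISA on plates pre-coated with poly(Glu,Tyr 4:1) substrate. Serially diluted compounds plus ATP were added in 50 mM HEPES pH 7.4 containing 20 mM MgCl₂, 0.2 mM MnCl₂, 0.1 mM Na₃VO₄ and 1 mM DTT. Phosphotyrosine was detected with anti-phosphotyrosine antibody PY99 (1:500), then HRP anti-mouse IgG, then o-phenylenediamine/H₂O₂ at pH 5.5.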
A general note: In an ELISA, binding on a coated surface is turned into a signal by an enzyme label.

Data set [2] deals with Epidermal growth factor receptor (Homo sapiens, UniProt P00533). Nature of the data set: Inhibition of EGFR (unknown origin) using poly-(Glu4-Tyr) as substrate after 1 hr by ELISA-based spectrophotometry.
Data set [3] deals with NCI-N87. Nature of the data set: Antitumor activity against human NCI-N87 cells xenografted in BALB/c athymic mouse assessed as tumor regression at 200 mg/kg, po qd after 28 days relative to vehicle-treated control. In kind it is functional. The following applies: NCI-N87, 672 h, read-out: TGI. The method in brief:
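Female BALB/c athymic mice, 4–6 weeks old, received 2 × 10⁶ NCI-N87 or SK-OV-3 cells s.c. in the right flank. At a tumor volume of 100–300 mm³ they were randomized (control n = 10, treated n = 6). Tosylate salt was given at 200 mg/kg qd by oral gavage, and controls received vehicle. Tumor volume was taken as length × width²/2 by caliper. Inhibition = (1 − T/C) × 100% on mean relative tumor volume (RTV). Two-tailed t test.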
For orientation: A xenograft is tissue or cells of one species grown in another, often human tumour cells in immunodeficient mice.

Data set [4] concerns Mus musculus. Nature of the data set: Toxicity in BALB/c athymic mouse xenografted with human SKOV3 cells assessed as bloody stool at 200 mg/kg, po qd after 4 days. The format is organism-based, SK-OV-3. Also on record: dose 200 mg/kg, route oral. The following applies: in vivo, 96 h.
Data set [5] concerns Mus musculus. Nature of the data set: Toxicity in BALB/c athymic mouse xenografted with human NCI-N87 cells assessed as bloody stool at 200 mg/kg, po qd after 4 days. In kind it is organism-based. Details: dose 200 mg/kg, route oral. The following applies: in vivo, 96 h.
The subject of data set [6] is Mus musculus. Nature of the data set: Toxicity in BALB/c athymic mouse xenografted with human SKOV3 cells assessed as hematuria at 200 mg/kg, po qd after 4 days. In kind it is organism-based, SK-OV-3. Details: dose 200 mg/kg, route oral. The following applies: in vivo, 96 h.
For data set [7], the system named is Mus musculus. Nature of the data set: Toxicity in BALB/c athymic mouse xenografted with human NCI-N87 cells assessed as hematuria at 200 mg/kg, po qd after 4 days. In kind it is organism-based. Details: dose 200 mg/kg, route oral. The following applies: in vivo, 96 h.
Data set [8] concerns Mus musculus. Briefly: Toxicity in BALB/c athymic mouse xenografted with human SKOV3 cells assessed as weight loss at 200 mg/kg, po qd after 4 days. The following applies: in vivo, 96 h. The format is organism-based, SK-OV-3. Details: dose 200 mg/kg, route oral.
Data set [9] concerns Mus musculus. Briefly: Toxicity in BALB/c athymic mouse xenografted with human NCI-N87 cells assessed as weight loss at 200 mg/kg, po qd after 4 days. In kind it is organism-based. Details: dose 200 mg/kg, route oral. The following applies: in vivo, 96 h.
For a further data set, the system named is BT-474. Nature of the data set: Cytotoxicity against human BT474 cells after 72 hrs by SRB assay. In kind it is functional, cell-based. The following applies: BT-474, 72 h. In general terms: Sulforhodamine B stains cellular protein and so reports cell mass.
For data set [10], the system named is NCI-N87. Briefly: Cytotoxicity against human NCI-N87 cells after 72 hrs by SRB assay. The format is functional, cell-based. The following applies: NCI-N87, 72 h.
The nature of data set [11]: Aqueous solubility of the compound at 25 degC by shake-flask method. In kind it is physicochemical. The following applies: unbuffered water.
For another data set, the system named is SK-OV-3. Briefly: Antitumor activity against human SKOV3 cells xenografted in BALB/c athymic mouse assessed as tumor regression at 200 mg/kg, po qd after 21 days relative to vehicle-treated control. The following applies: SK-OV-3, po, 504 h, read-out: TGI.

Chain of Receptor tyrosine-protein kinase erbB-2 (P04626 whole entry): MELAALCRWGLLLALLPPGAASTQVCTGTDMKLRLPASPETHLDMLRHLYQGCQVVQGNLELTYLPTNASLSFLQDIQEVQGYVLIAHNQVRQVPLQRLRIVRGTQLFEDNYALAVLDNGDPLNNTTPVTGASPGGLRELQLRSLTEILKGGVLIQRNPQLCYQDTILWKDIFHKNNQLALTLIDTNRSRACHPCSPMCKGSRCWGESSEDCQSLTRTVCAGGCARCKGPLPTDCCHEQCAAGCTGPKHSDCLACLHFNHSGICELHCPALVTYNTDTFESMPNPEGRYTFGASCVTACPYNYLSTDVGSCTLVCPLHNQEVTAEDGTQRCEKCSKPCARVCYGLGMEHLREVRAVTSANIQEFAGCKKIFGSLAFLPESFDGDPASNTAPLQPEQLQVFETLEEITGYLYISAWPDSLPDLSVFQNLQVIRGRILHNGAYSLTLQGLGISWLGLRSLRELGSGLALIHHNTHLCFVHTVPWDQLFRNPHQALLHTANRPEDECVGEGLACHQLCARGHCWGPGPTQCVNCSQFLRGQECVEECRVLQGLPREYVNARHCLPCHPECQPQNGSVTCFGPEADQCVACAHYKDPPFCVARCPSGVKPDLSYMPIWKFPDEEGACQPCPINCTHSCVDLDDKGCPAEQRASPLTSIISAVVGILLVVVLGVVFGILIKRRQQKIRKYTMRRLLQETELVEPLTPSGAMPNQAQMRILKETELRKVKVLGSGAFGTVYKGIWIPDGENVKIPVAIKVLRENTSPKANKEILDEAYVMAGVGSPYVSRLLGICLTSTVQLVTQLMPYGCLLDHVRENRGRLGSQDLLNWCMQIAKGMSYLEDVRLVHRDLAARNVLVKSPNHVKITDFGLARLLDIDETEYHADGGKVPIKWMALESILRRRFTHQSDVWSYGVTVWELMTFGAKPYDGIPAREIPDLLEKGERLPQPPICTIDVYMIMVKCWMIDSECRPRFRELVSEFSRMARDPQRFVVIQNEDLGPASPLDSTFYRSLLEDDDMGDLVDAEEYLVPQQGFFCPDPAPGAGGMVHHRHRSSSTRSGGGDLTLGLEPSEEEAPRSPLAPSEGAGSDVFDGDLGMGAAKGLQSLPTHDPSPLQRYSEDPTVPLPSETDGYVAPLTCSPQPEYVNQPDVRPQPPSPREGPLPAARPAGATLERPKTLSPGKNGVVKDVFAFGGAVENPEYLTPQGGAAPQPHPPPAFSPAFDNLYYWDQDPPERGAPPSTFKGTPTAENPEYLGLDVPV
Chain of Epidermal growth factor receptor (P00533 whole entry): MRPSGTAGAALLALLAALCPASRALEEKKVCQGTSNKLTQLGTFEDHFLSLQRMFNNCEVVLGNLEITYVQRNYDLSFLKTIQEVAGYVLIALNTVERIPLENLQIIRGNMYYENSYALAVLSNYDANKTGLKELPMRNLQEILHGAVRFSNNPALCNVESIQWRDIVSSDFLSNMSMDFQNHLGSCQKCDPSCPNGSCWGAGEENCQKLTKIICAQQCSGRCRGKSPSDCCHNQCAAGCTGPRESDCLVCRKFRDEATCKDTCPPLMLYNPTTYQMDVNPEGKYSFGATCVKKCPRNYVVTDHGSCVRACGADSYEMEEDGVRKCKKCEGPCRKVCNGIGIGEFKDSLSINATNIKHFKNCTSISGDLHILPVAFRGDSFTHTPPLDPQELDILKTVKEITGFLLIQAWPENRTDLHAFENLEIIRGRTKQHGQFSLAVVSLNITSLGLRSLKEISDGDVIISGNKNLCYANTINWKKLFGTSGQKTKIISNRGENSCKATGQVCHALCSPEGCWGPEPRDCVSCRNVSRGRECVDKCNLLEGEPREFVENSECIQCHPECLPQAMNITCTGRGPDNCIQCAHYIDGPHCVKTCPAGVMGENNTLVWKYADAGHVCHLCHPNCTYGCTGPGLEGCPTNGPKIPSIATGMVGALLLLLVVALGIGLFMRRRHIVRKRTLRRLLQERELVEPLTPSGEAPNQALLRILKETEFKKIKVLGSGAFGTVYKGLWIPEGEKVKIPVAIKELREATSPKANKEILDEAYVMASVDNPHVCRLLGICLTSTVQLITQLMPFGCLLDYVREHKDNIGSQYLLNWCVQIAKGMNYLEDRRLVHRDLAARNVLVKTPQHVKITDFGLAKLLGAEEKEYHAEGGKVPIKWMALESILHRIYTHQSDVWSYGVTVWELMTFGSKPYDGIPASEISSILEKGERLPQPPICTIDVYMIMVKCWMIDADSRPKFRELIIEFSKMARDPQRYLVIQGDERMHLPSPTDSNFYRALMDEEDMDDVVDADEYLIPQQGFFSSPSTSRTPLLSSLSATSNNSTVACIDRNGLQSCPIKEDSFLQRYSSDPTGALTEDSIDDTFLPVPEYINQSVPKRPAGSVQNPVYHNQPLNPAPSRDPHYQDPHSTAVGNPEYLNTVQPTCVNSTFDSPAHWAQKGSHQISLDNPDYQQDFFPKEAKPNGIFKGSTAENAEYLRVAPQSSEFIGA

As a reminder, the pIC50 is −log10 of the IC50, conventionally taken in molar units. Lower therefore signals a high IC50. As for `CCOC(=O)N1CCN(Cc2ccc(-c3ccc4ncnc(Nc5ccc(OCc6cccc(F)c6)c(Cl)c5)c4c3)o2)CC1`, the pIC50 in data set [1] is 7.84; in data set [2], 7.55.

For `CN1CCN(C(=O)c2ccc(-c3ccc4ncnc(Nc5ccc(OCc6cccc(F)c6)c(Cl)c5)c4c3)o2)CC1`, the pIC50 in data set [1] is 7.27; in data set [2], 6.63.

With `CC(=O)N1CCN(Cc2ccc(-c3ccc4ncnc(Nc5ccc(OCc6cccc(F)c6)c(Cl)c5)c4c3)o2)CC1`, the pIC50 was 8.17 in data set [1] and 7.94 in data set [2].

Usually solubility stands for the concentration that dissolves in the medium under given conditions. Regarding `Cc1ccc(S(=O)(=O)O)cc1.O=S(=O)(CCNCc1ccc(-c2ccc3ncnc(Nc4ccc(OCc5cccc(F)c5)c(Cl)c4)c3c2)o1)CC(F)(F)F`, the inhibition in vivo at 200 mg/kg in the data set on NCI-N87 [3] was found to be 46.9%; in the data set on SK-OV-3 it was 45.2%. Moreover, the Activity entry with Mus musculus [4], in the data set on Mus musculus [5], in the data set with Mus musculus [6], with Mus musculus [7], with Mus musculus [8] and in the data set on Mus musculus [9] was “Non-toxic” throughout. Also, the pIC50 in the data set with BT-474 is 7.58; in the data set with NCI-N87 [10], 7.29; in [1], 8.07; in data set [2], 7.68. In data set [11], this compound gave a solubility of 16.7 µg/mL.

As for `NS(=O)(=O)CCNCc1ccc(-c2ccc3ncnc(Nc4ccc(OCc5cccc(F)c5)c(Cl)c4)c3c2)o1`, the pIC50 in data set [1] is 8.41.

Take `CS(=O)(=O)N1CCN(Cc2ccc(-c3ccc4ncnc(Nc5ccc(OCc6cccc(F)c6)c(Cl)c5)c4c3)o2)CC1`: the values for the pIC50 in data set [1] and in data set [2] were 7.70 and 7.22, respectively.

On to `Fc1cccc(COc2ccc(Nc3ncnc4ccc(-c5ccc(CN6CCOCC6)o5)cc34)cc2Cl)c1`, for which the pIC50 with BT-474 is 7.07; with NCI-N87 [10], 7.20; in data set [1], 7.88; in data set [2] it was 7.59.
